# Experimental data taken from the EternaBench riboswitch data.
# Test system: MS2 coat protein
# Assay: apparent Kd, MS2 coat protein; higher = weaker binding; RNA-MaP array; FMN 200 µM where present
# Summary of the method: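 Green signal from SNAP-549-labelled MS2 coat protein was normalised to red-channel RNA signal and to the median Fmax of control clusters. The protein was titrated from 0.7 or 1.5 nM, doubling to 3 µM, without and then with constant ligand, over designs transcribed by stalled E. coli RNA polymerase on Illumina sequencing-chip clusters, in 100 mM Tris-HCl pH 7.5, 80 mM KCl, 4 mM MgCl2, BSA, DTT, yeast tRNA and Tween-20. The apparent Kd is the median of filtered per-cluster binding-curve fits.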
# [1] = designed as: ON switch for flavin mononucleotide, no ligand
# [2] = ligand present: flavin mononucleotide, designed as: ON switch for flavin mononucleotide
# [3] = designed as: OFF switch for flavin mononucleotide, no ligand
# [4] = ligand present: flavin mononucleotide, designed as: OFF switch for flavin mononucleotide
Sequence,apparent Kd [1] [nM],apparent Kd [2] [nM],apparent Kd [3] [nM],apparent Kd [4] [nM]
GCAAUAGCAUGAGGAUAUGCUGGAGUUUAGACAGUAGAAGGCAUGUCAUAAGACAUGAGGAUCACCCAUGUAAUUACAAUAGCA,45.9,22.1,,
GCACAGGCAGGAUAUACAUGAGGAUCACCCAUGUGACCCUUGAAGUACUCGCGUACUCGUAGAAGGGCCUGUGC,,,177,302
GCACGAGACUAAGGAUAUGGUGUAUCUACAUGAAACAUGAGGAUCACCCAUGUAGUAAGUAUGAUUCAGAAGGUAGAGACGUGC,49.7,23,,
GCACGAUAUCAGGAUAUGACUAGCCUCGGCUAGUCAGAAGGGAUGACAUGAGGAUCACCCAUGUGAUCACGUGC,,,57.2,77.9
GCACGGUAAGUGAGGAUAUACCUCUGGAUACAGAGGUAGAAGGCACAUGAGGAUCACCCAUGUCUCAGCCGUGC,,,16.3,78.2
GCACUGGAUGUAGGAUAUCAGGACGAUAAGUCCUGAGAAGGACAUGAGGAUCACCCAUGUAACCUCUAACCAGUGCAUAAUAUA,,,12.6,23.1
GCACUGGAUGUAGGAUAUCAGGACGAUAAGUCCUGAGAAGGACAUGAGGAUCACCCAUGUACUCAAAACCAGUGCUAUAAUAUA,,,15.6,23.8
GCACUGGAUGUAGGAUAUCAGGACGAUAAGUCCUGAGAAGGACAUGAGGAUCACCCAUGUGAAAAUUCCAGUGCAAAUAAUAUA,,,13,19.1
GCACUGGAUGUAGGAUAUCAGGACGAUAAGUCCUGAGAAGGACAUGAGGAUCACCCAUGUGAUUACACCAGUGCAAAUAAUAUA,,,5.78,7.06
GCACUUAGAGAUGAACCGUUACUAACAUGAGGAUCACCCAUGUAGGAUAUGCUAAUAGUAUUGAAGCAGAAGGACACUAAGUGC,,,5.25,6.51
GCAGAUCAAGUGAGGAUAUCGUCUACCUCGGUAGACGAGAAGGCACAUGAGGAUCACCCAUGUGAUUGAUCUGC,,,17.6,23.6
GCAGCGCCUGACAUGAGGAUCACCCAUGUUAAAUUGUUAAGUCAGGAUAUAGUCUAGAAACUAGACUAGAAGGGAUAUGCUGCU,9.96,8.57,,
GCAGGUCGAGGAUAUACAUGAGGAUCACCCAUGUAGAUCAACCAGCGAUAGCUGGAAUGUAGAAGGUGACCUGC,,,15.7,29.4
GCAGGUUUACGAGGAUAUGGGUGGUACGAACAUGAGGAUCACCCAUGUUUCCCAGAAGGCGUAGCCUAACAAAGAGAACAGGAG,418,22.2,,
GCAGUACGCCUGGCAAUUUGCAAGCAGGAUAUCAGGCACCGUGGGACAUGAGGAUCACCCAUGUCUGAGAAGGGCUGGAGUUGC,,,10.7,23.1
GCAUCCAAAGUGAGGAUAUACCUCUGGAUACAGAGGUAGAAGGCACAUGAGGAUCACCCAUGUUCCUAGGAUGC,,,15.3,74.2
GCAUCCAAAGUGAGGAUAUACCUCUGGAUACAUAGGUAGAAGGCACAUGAGGAUCACCCAUGUUCCUAGGAUGC,,,31.6,43.1
GCAUGCAAGUAGAAGGUCGGAUAUUUUGAUAACGAAGGAUAUACAGAAUCAUAUCCACAUGAUAACAUGAGGAUCACCCAUGUA,,,14.7,15.8
GCAUGCAUAGCGAUAUGAUCGAGAGAUCAUGUCGCUAAAUUUAGAAGGACAUGAGGAUCACCCAUGUAGGAUAUGGGAGCAUGA,44.6,11.5,,
GCAUGCGUUCGAGGAUAUCGGUGAGAAACGGAACGAGAAGGCGAUCGAAUGUCUCAUAUUAUGAACAUGAGGAUCACCCAUGUA,514,131,,
GCAUGUGUGUAAGGAUAUGCAUCACUGAGAAAUUUAGUGAGGAAGAUCACAUGAGGAUCACCCAUGUAGAAGGUACACACGUGC,,,8.01,56.9
GCCAGGAUGUAAGGAUAUGCUGAGGAUAACUCAGCAGAAGGUACAUGAGGAUCACCCAUGUAAACCUAUAAUAAAUAACCUGGC,,,11,15.4
GCCAGGAUGUGAGGAUAUGCUGAGGAUACUUCAGCAGAAGGCACAUGAGGAUCACCCAUGUACACUUAUCAUAAAUACCCUGGC,,,13.4,16.3
GCCAGUUAUGUAGGAUAUGCGAGGCGAGCCUGAGCAGAAGGACAUGAGGAUCACCCAUGUAUUGCGGUUUAAGUUCUGAUCGCU,,,22.2,47.2
GCCAGUUGAGGAUAUGCAGGUGGGUGCCCUGAUCCUCUGUUACAUGAGGAUCACCCAUGUAGAAGGCAAUGUCA,,,92.4,123
GCCAUCGCAUGAGGAUAUGCUCCCGUUUCGGGAGCAGAAGGCAUGUCACAAGACAUGAGGAUCACCCAUGUAGAUAAGAUGGCA,257,9.49,,
GCCAUCGCAUGAGGAUAUGCUCCGGUUUCCGGAGCAGAAGGCAUGUCGUUAGACAUGAGGAUCACCCAUGUAGUUAAGAUGGCA,999,41.1,,
GCCAUCGCAUGAGGAUAUGGUCUGCUUUGCAGACCAGAAGGCAUGUCAUAAGACAUGAGGAUCACCCAUGUAGUUAAGAUGGCA,800,43.9,,

Sequence,apparent Kd [1] [nM],apparent Kd [2] [nM],apparent Kd [3] [nM],apparent Kd [4] [nM]
GCCAUCGUAUGAGGAUAUGGCACCGCAACGGUGCCAGAAGGCAUGUCAAUAGACAUGAGGAUCACCCAUGUGUUAUCGAUGGCA,153,13.9,,
GCCAUGCUGGUGACGGAUAACACAUGAGGAUCACCCAUGUACAGAAGGCGGAAUUAGCGUAGGACCGAGGAUAUGUGCGUGAGG,,,30.8,42.3
GCCAUGUCAGGAUAUAAGCUGUUGCCGAACGGUCAACACAAUUAGAAGGGACAUGAGGAUCACCCAUGUCCGAG,,,18.5,20.3
GCCCUCGCUGAGGAUAUUAUCUGGUUCGAUUGAUAAGAAGGCAGUACAUGAGGAUCACCCAUGUGGUUCGUUCG,,,70.9,377
GCCGCGUUUCGCGCCUACAUGAGGAUCACCCAUGUUUGUGGGCAGGAUAUCGUCCGCUCUGCGGGCGAGAAGGGCUGUUGUGGU,57.7,50,,
GCCGGGUAGGCAGGAUAUCCUCGCGCAAACACAUGAGGAUCACCCAUGUACACAAAACGUGAUAUGGAGAAGGGCCGACCCGCA,26.6,5.28,,
GCCGGGUCAGGAUAUGGGCCCGGGCCCGAAAGGGCCCGGGCCCAGAAGGGACAUGAGGAUCACCCAUGUCCGGC,,,19.5,16.5
GCCGGUUCCCUAGGAUAUGUACAUGAGGAUCACCCAUGUGCUUCUAGAGCCGGAGCAGGGCAUGUACAGAAGGAGGGUCGACCC,,,6.47,7.39
GCCUCACAUGAGGAUCACCCAUGUCAGGAUAUGGACUCGAGGGUCUUGGAAGACUGGGCCAGAAGGGACUAUGG,,,57,83
GCCUCAUAGUAGAAGGGACUAUUACAGUAAUUUUUUUAGAUUAAAUAACAUGAGGAUCACCCAUGUCAGGAUAUACUAAGAGGC,,,26.4,37.1
GCCUCGCUGUGAGGAUAUUACGCCUACCGGCAAAAUGCGGUUUCAGGUCCGUAAGAAGGCACAUGAGGAUCACCCAUGUAAGAA,,,26.7,213
GCCUUACAUGAGGAUCACCCAUGUCAGGAUAUGUCAGAGUAGGUAAAACACCACUCUAAUAGAAGGGACAUGCA,,,16.8,28.6
GCCUUAUCAGUCAGGAUAUACAAUAAAAUAAUUAAGUAGAAGGGACAUGAGGAUCACCCAUGUACAUUACAUUG,,,18.6,53.5
GCCUUAUCCGUCAGGAUAUACAUUUUUUUUUUGUUGUAGAAGGGACAUGAGGAUCACCCAUGUACAUUACAUUG,,,25.8,28.9
GCGAAGAACGAGAAGGCCACUACAUGAGGAUCACCCAUGUCGUGGUGUAUUGGAGGAUAUCGAUCGGCGUCUCAUGAGGACAUA,,,5.35,5.44
GCGAAUUAGUGAGGAUAUACAUAAUUUAUAACUGUAGAAGGCACAAACCUCAAGACAUGAGGAUCACCCAUGUGGUAUUACGCU,,,112,281
GCGCUUAUACAGAAGGCCAUAUACAUGAGGAUCACCCAUGUUAUUUGGUGGAGGAUAUGUUUAUUAUUACAGGUAGAUGAGCGC,6.3,5.72,,
GCGGCCAACGUAGGAUAUCUUCAGCCACAGCACAUUGCUGUACAUGAGGAUCACCCAUGUCCUGGAGAGAAGGACGGACGGCAG,37.7,8.73,,
GCGGUACAUGAGGAUCACCCAUGUCAGGAUAUCCGCUGUUUGUCGUUUGGCGGGCGGUGGAGAAGGGACCUCGC,,,90,93
GCGGUUACGGUUGGCACUUAGCGAGAGGAUAUGGAAAACAAGACAUGAGGAUCACCCAUGUACUAUCAGAAGGCUCGAGCACGC,7.76,5.8,,
GCGUAAUAGGUGUAGCUAGUCGUGCAAGAAGGGUGGUGAACAUGAGGAUCACCCAUGUGGUCAAUACAGGAUAUUGCUAUACGC,572,139,,
GCGUACAUAUCAGGAUAUCAUUGAAUGGAUUAACACAGUGAAUACAUGAGGAUCACCCAUGUGCUUGAGAAGGGAUUACUACGC,,,11.1,10.4
GCGUAUAUAAGAUUUAUUUAACAGUCAGAAGGUGAUAAUACGACAUGAGGAUCACCCAUGUAAUUCAAGGAUAUGAUCUUACGC,133,65.7,,
GCGUCAGAAUUAAUUGUGACAGACAGAAGGCAAUAGUAUGUGACCGACAUGAGGAUCACCCAUGUUGAGGAUAUGUAUUGACAC,,,5.68,7.08
GCGUCAGAAUUAAUUGUGACAGACAGAAGGCAAUAGUUCAUGUCAGACAUGAGGAUCACCCAUGUUGAGGAUAUGUAUUUACAC,,,6.05,6.29
GCGUCAGAAUUAAUUGUGACAGGCAGAAGGCCAUAUCUUAUGUCAGACAUGAGGAUCACCCAUGUGGAGGAUAUGCAGUUACAC,,,11.5,19.1
GCGUCAGGAGGAUAUACAUGAGGAUCACCCAUGUAACACGGGAUAGUAGUAUAGUAGAGUAGAAGGCCUAUAGU,,,37.5,46
